We go through eight molecules from publication PMC5080318 (Cancer Chemotherapy and Pharmacology, 2016).

Molecules are shown by their SMILES. Like-named read-outs stand apart in the source and are kept apart here. Marks after values point to notes of the source that are not given here. Bounds are passed on as bounds.

The subject of data set [1] is solid tumors and hematological malignancies. As to conditions: cited from earlier work; for antitumor activity: phase I trials, solid tumors and hematological malignancies.
Data set [2] has as its system xenograft models of human non-small cell lung cancer, colon carcinoma, and pancreas carcinoma. The settings on record: cited from earlier work.
Data set [3] has as its system caspase-cleaved cytokeratin-18 (CK-18). Briefly: plasma caspase-cleaved CK-18. The settings on record: both schedules. The class given is in vivo, human. In short, it runs like this:
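Plasma was drawn pre-dose and at 48, 72 and 120 h after the first two 24-h IV infusions in each schedule: Days 1 and 15 of a 4-week cycle, or Day 1 of a 3-week cycle. Further samples were taken pre-dose and at 120 h post-dose up to Cycle 6. Caspase-cleaved CK-18 was quantified by validated ELISA.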

In data set [4] the test system is phosphorylated histone H3 (pHH3). The settings on record: in vitro; cited from earlier work.
For data set [5], the system named is patients with advanced solid tumors. The settings on record: in vivo.
Data set [6] shares this test system. Briefly: phase I safety: adverse events.
A short description of data set [7]: phase I pharmacokinetics, plasma and urine. It counts as in vivo, human. As to conditions: for mean terminal half-life: range over doses.
The test system of data set [8] is HCT 116 colorectal cancer model. The settings on record: preclinical models; ref Boehringer Ingelheim; data on file; cited from earlier work.
The test system of data set [9] is alpha-1-acid glycoprotein (AGP). The settings on record: preclinical; ref Boehringer Ingelheim, data on file; cited from earlier work.
In data set [10] the test system is advanced solid tumors. Briefly: antitumor activity. It counts as in vivo, human.
For data set [11], the system named is patients with advanced solid tumors. Briefly: phase I dose escalation: DLT and MTD. It counts as in vivo.
In data set [12] the test system is tumor cell lines. As to conditions: 48 h following treatment; cited from earlier work.
Data set [13] has as its system acute myeloid leukemia (AML). As to conditions: cited from earlier work; for complete response rate / febrile neutropenia / stomatitis: randomized phase II trial, elderly patients with AML.
Data set [14] concerns patients with advanced solid tumors. The settings on record: cited from earlier work.

Take `O=C(Nc1c[nH]nc1-c1nc2ccc(CN3CCOCC3)cc2[nH]1)NC1CC1` [AT9283]: the antitumor activity entry in [1] is given as “limited antitumor activity”.

In the case of `CC(C)NC(=O)[C@H]1CCC[C@H]1Nc1nc(Nc2ccc(C(=O)N(C)C3CCN(C)CC3)cc2)ncc1C(F)(F)F` [BI 811283], the “pHH3 in xenograft models” value in data set [2] (marker of Aurora B kinase inhibition) is listed as “decrease in pHH3”. Also, the “effect on tumor growth in xenograft models” value in data set [2] (tumor regression in some cases) is “dose-dependent inhibition of tumor growth”. Further, the “level of caspase-cleaved CK-18 in plasma after infusion” value in data set [3] is recorded as “no consistent trend”. Also, the “time of treatment until pHH3 was reduced” value in [4] is not above 1 h. The “drug-related Alopecia, grade All” value in [5] is listed as 11 (17.5) n (%); in [6] (Schedule B, Total (N = 58)), 12 (20.7) n (%). The “drug-related Fatigue, grade ≥3” value in data set [5] was 1 (1.7) n (%). In addition, the “drug-related Nausea, grade ≥3” value in data set [5] is 1 (1.6) n (%). Also, in [5], the “drug-related alopecia, patients” value is 19.8%. In addition, the “drug-related decreased appetite, patients” value in [5] was 14.9%. The “drug-related diarrhea, patients” value in data set [5] came to 16.5%. Further, the “drug-related fatigue, patients” value in [5] amounted to 31.4%. For the same molecule, the “drug-related leukopenia, patients” value in data set [5] is reported as 28.9%. The “drug-related nausea, patients” value in data set [5] was 24.0%. Moreover, the “drug-related neutropenia, patients” value in [5] is reported as 33.1%. The “deaths considered related to the study treatment” value in data set [6] (22 patients with fatal AEs) is reported as “None”. For the same molecule, the “patients with SAEs regarded as drug related” value in data set [6] (all patients) is “Thirteen”; in data set [6] (schedule A, n = 3), 4.8%; in data set [6] (schedule B, n = 10), 17.2%. Besides, the “patients with fatal AEs” value in [6] (all patients, n = 22) was found to be 18.2%; in data set [6] (schedule A, n = 10) it was 15.9%; in [6] (schedule B, n = 12) it was 20.7%. Further, the “patients with serious AEs (SAEs)” value stood at 50.4% in [6] (all patients, n = 61); 52.4% in data set [6] (schedule A, n = 33); 48.3% in [6] (schedule B, n = 28). In addition, in data set [6] (all patients, most common drug-related SAE), the “drug-related SAE febrile neutropenia” value is recorded as “seven”. In addition, the “exposure to total BI 811283 (bound and unbound) in patients with higher AGP plasma concentrations” value in data set [7] (human, in vivo) was “trend toward increased exposure”. Further, the “time to maximum plasma concentration after start of infusion” value in data set [7] (human, in vivo, iv) was 20 to 24 h. Besides, the “Cmax and AUC0–∞ versus dose” value in [7] (in vivo) is reported as “increased in a dose-dependent manner”. In addition, in data set [7] (in vivo), the “fraction excreted in urine” value is listed as 4 to 12 % of the administered dose. Besides, in data set [7] (in vivo), the “time after end of infusion in which most of the compound was eliminated” value was not above 6 h. Besides, the mean terminal half-life in [7] (schedule A) was in the range of 11.4 to 30.5 h; in [7] (schedule B), 10.1 to 27.0 h. Also, the “antitumor activity of weekly and 2-weekly 24-h continuous infusion” value in data set [8] is “similarly strong antitumor activity”. Besides, in [9], the protein binding entry is “dependent on the plasma concentrations of alpha-1-acid glycoprotein (AGP)”. Further, the “best overall response SD, share of patients” value in data set [10] (both treatment schedules) is reported as “approximately 30%”. Moreover, the objective response entry in data set [10] (either treatment schedule) is “No patients”. Moreover, the “Patients with DLT” value is 0 in data set [11] (schedule A, 5 mg, n 3, first cycle); 1 in data set [11] (schedule A, 10 mg, n 7, first cycle); 0 in [11] (schedule A, 13.5 mg, n 3, first cycle); 0 in [11] (schedule A, 18 mg, n 3, first cycle); 0 in data set [11] (schedule A, 24 mg, n 4, first cycle); 0 in [11] (schedule A, 32 mg, n 3, first cycle). The “Patients with DLT” value in data set [11] (schedule A, 43 mg, n 5, first cycle) is listed as 0; in data set [11] (schedule A, 58 mg, n 3, first cycle) it was 0; in data set [11] (schedule A, 78 mg, n 7, first cycle) it was 1; in [11] (schedule A, 105 mg, n 6, first cycle), 1; in data set [11] (schedule A, 125 mg (MTD), n 16 incl. expansion cohort, first cycle) it was 1; in data set [11] (schedule A, 140 mg, n 3, first cycle), 2. Also, the “Patients with DLT” value is 0 in data set [11] (schedule B, 13.5 mg, n 3, first cycle); 0 in data set [11] (schedule B, 18 mg, n 3, first cycle); 0 in data set [11] (schedule B, 24 mg, n 3, first cycle); 0 in data set [11] (schedule B, 32 mg, n 4, first cycle); 0 in [11] (schedule B, 43 mg, n 3, first cycle); 0 in [11] (schedule B, 58 mg, n 3, first cycle). For the same molecule, the “Patients with DLT” value in data set [11] (schedule B, 78 mg, n 3, first cycle) is on record as 0; in [11] (schedule B, 105 mg, n 6, first cycle) it was 1^c; in data set [11] (schedule B, 125 mg, n 3, first cycle), 0^c; in [11] (schedule B, 150 mg, n 3, first cycle), 0; in data set [11] (schedule B, 180 mg, n 3, first cycle), 0^c; in data set [11] (schedule B, 230 mg, second cohort n 3 (after 300 mg), first cycle), 0. The “Patients with DLT” value in data set [11] (schedule B, 270 mg, n 5, first cycle) was found to be 2; in [11] (schedule B, 300 mg, n 3, first cycle), 2. Besides, the “maximum tolerated dose (MTD)” value is reported as 125 mg in [11] (schedule A: 24-h infusion Days 1 and 15 of a 4-week cycle); 230 mg in data set [11] (schedule B: 24-h infusion Day 1 of a 3-week cycle). For the same molecule, the “Patients with retrospectively identified potential DLT” value in data set [11] (schedule B, 105 mg, n 6) is given as 2; in [11] (schedule B, 125 mg, n 3) it was 1; in data set [11] (schedule B, 180 mg, n 3), 1. In [12], the “polyploidy, share of cells” value is given as “up to 80%”.

Turning to `Nc1ccn([C@@H]2O[C@H](CO)[C@@H](O)[C@@H]2O)c(=O)n1` [LDAC, cytosine arabinoside], in [13], the complete response rate was 11.5%, the febrile neutropenia was 19% and the stomatitis is given as 15%.

For `O=C(O)c1ccc(Nc2ncc3c(n2)-c2ccc(Cl)cc2C(c2c(F)cccc2F)=NC3)cc1` [MLN8054], the dose-limiting toxicities entry in data set [14] was “DLTs of liver enzyme elevations were observed”.

As for `CC(=O)NCC(=O)N1[C@@H]2CC[C@H]1c1ccc(Nc3ncc(C(F)(F)F)c(NC4CCC4)n3)cc12` [PF-03814735], in [1], the antitumor activity entry is recorded as “limited antitumor activity”.

`COc1cc(Nc2ncc3c(n2)-c2ccc(Cl)cc2C(c2c(F)cccc2OC)=NC3)ccc1C(=O)O` [alisertib]: the clinical activity entry in [1] (phase II study, preliminary evidence) is “durable disease control in multiple cancer types”.

As for `CCN(CCCOc1ccc2c(Nc3cc(CC(=O)Nc4cccc(F)c4)n[nH]3)ncnc2c1)CCOP(=O)(O)O` [barasertib], the response rate in data set [13] (in combination with low-dose cytosine arabinoside (LDAC), AML) was 45%. In addition, the hematological response rate in [13] (monotherapy, phase I/II trials, AML) is given as 19–25%. Moreover, in data set [13], the complete response rate is 35.4%, the febrile neutropenia is listed as 67% and the stomatitis was 71%. The clinical activity result in data set [1] (advanced solid tumors) is listed as “limited activity in solid tumors”.

For `CO[C@@H](C(=O)N1Cc2n[nH]c(NC(=O)c3ccc(N4CCN(C)CC4)cc3)c2C1)c1ccccc1` [danusertib], the clinical activity entry is on record as “promising clinical activity” in data set [1] (advanced hematological malignancies) and “limited activity” in [1] (phase I/II studies in advanced solid tumors).
